Data: ChEMBL document CHEMBL1146219, “Synthesis and evaluation of novel radioiodinated benzamides for malignant melanoma” (J Med Chem, 2007)

Key:
Conditions in all cases: in vivo
Blood [1] = experiment: Biodistribution in blood of B16F0 tumor bearing C57BL/6J mouse at 0.37-0.74 MBq, iv after 24 hrs; type: ADME, organism-based
Method in brief: (§1)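 Female C57BL/6J mice (15-18 g) were given B16F0 cells subcutaneously in the left flank (0.1 mL of 3 × 10⁶ viable cells/mL in Ca²⁺/Mg²⁺-free PBS) at 6-7 weeks and used after ten days. [¹²³I]benzamide (0.37-0.74 MBq, 100 µL, saline) was injected via the tail vein. Groups of n = 5 were killed by CO₂ and cervical dislocation. Organs were weighed and γ-counted, and the carcass was counted too.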

[2] = Biodistribution in melanoma of B16F0 tumor bearing C57BL/6J mouse at 0.37-0.74 MBq, iv after 1 hr; type: ADME, organism-based, B16-F0; method in brief: as §1
[3] = Biodistribution in melanoma of B16F0 tumor bearing C57BL/6J mouse at 0.37-0.74 MBq, iv after 6 hrs; type: ADME, organism-based, B16-F0
Method in brief: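 Female C57BL/6J mice (15-18 g) carrying s.c. B16F0 flank tumors (0.1 mL of 3 × 10⁶ viable cells per mL in Ca²⁺/Mg²⁺-free PBS, inoculated at 6-7 weeks, used 10 days later). [¹²³I]tracer 0.37-0.74 MBq in saline, 100 µL, tail-vein i.v. Groups of n = 5 killed at 1-72 h. Organs weighed and γ-counted, carcass activity also counted, values as %ID/g.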

[4] = Biodistribution in melanoma of B16F0 tumor bearing C57BL/6J mouse at 0.37-0.74 MBq, iv after 24 hrs; type: ADME, organism-based, B16-F0; method in brief: as §1
Liver [5] = experiment: Biodistribution in liver of B16F0 tumor bearing C57BL/6J mouse at 0.37-0.74 MBq, iv after 1 hr; type: ADME, organism-based; method in brief: as §1
Liver [6] = experiment: Biodistribution in liver of B16F0 tumor bearing C57BL/6J mouse at 0.37-0.74 MBq, iv after 6 hrs; type: ADME, organism-based; method in brief: as §1
Liver [7] = experiment: Biodistribution in liver of B16F0 tumor bearing C57BL/6J mouse at 0.37-0.74 MBq, iv after 24 hrs; type: ADME, organism-based; method in brief: as §1
Kidney [8] = experiment: Biodistribution in kidney of B16F0 tumor bearing C57BL/6J mouse at 0.37-0.74 MBq, iv after 1 hr; type: ADME, organism-based; method in brief: as §1
Kidney [9] = experiment: Biodistribution in kidney of B16F0 tumor bearing C57BL/6J mouse at 0.37-0.74 MBq, iv after 6 hrs; type: ADME, organism-based; method in brief: as §1
Kidney [10] = experiment: Biodistribution in kidney of B16F0 tumor bearing C57BL/6J mouse at 0.37-0.74 MBq, iv after 24 hrs; type: ADME, organism-based; method in brief: as §1
Lung [11] = experiment: Biodistribution in lung of B16F0 tumor bearing C57BL/6J mouse at 0.37-0.74 MBq, iv after 1 hr; type: ADME, organism-based; method in brief: as §1
Lung [12] = experiment: Biodistribution in lung of B16F0 tumor bearing C57BL/6J mouse at 0.37-0.74 MBq, iv after 6 hrs; type: ADME, organism-based; method in brief: as §1
Lung [13] = experiment: Biodistribution in lung of B16F0 tumor bearing C57BL/6J mouse at 0.37-0.74 MBq, iv after 24 hrs; type: ADME, organism-based; method in brief: as §1
Heart [14] = experiment: Biodistribution in heart of B16F0 tumor bearing C57BL/6J mouse at 0.37-0.74 MBq, iv after 1 hr; type: ADME, organism-based; method in brief: as §1
Heart [15] = experiment: Biodistribution in heart of B16F0 tumor bearing C57BL/6J mouse at 0.37-0.74 MBq, iv after 6 hrs; type: ADME, organism-based; method in brief: as §1
Heart [16] = experiment: Biodistribution in heart of B16F0 tumor bearing C57BL/6J mouse at 0.37-0.74 MBq, iv after 24 hrs; type: ADME, organism-based; method in brief: as §1
Brain [17] = experiment: Biodistribution in brain of B16F0 tumor bearing C57BL/6J mouse at 0.37-0.74 MBq, iv after 1 hr; type: ADME, organism-based; method in brief: as §1
Brain [18] = experiment: Biodistribution in brain of B16F0 tumor bearing C57BL/6J mouse at 0.37-0.74 MBq, iv after 6 hrs; type: ADME, organism-based; method in brief: as §1
Brain [19] = experiment: Biodistribution in brain of B16F0 tumor bearing C57BL/6J mouse at 0.37-0.74 MBq, iv after 24 hrs; type: ADME, organism-based; method in brief: as §1
Blood [20] = experiment: Biodistribution in blood of B16F0 tumor bearing C57BL/6J mouse at 0.37-0.74 MBq, iv after 1 hr; type: ADME, organism-based; method in brief: as §1
Blood [21] = experiment: Biodistribution in blood of B16F0 tumor bearing C57BL/6J mouse at 0.37-0.74 MBq, iv after 6 hrs; type: ADME, organism-based; method in brief: as §1
[22] = Biodistribution in tumor of B16F0 tumor bearing C57BL/6J mouse at 0.37-0.74 MBq, iv after 1 hr in presence of haloperidol; type: ADME, organism-based, B16-F0
Method in brief: (§2)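 B16F0 tumor-bearing C57BL/6J mice, groups of n = 5, given haloperidol 1 mg/kg i.v. 5 min before the i.v. [¹²³I]tracer (0.37-0.74 MBq). Killed at 1 or 24 h. Tissues γ-counted as for biodistribution and compared with untreated controls by one-way ANOVA, significance p < 0.01.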

[23] = Biodistribution in tumor of B16F0 tumor bearing C57BL/6J mouse at 0.37-0.74 MBq, iv after 24 hrs in presence of haloperidol; type: ADME, organism-based, B16-F0; method in brief: as §2
[24] = Biodistribution in eye of B16F0 tumor bearing C57BL/6J mouse at 0.37-0.74 MBq, iv after 1 hr in presence of haloperidol; type: ADME, organism-based
Method in brief: (§3)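 Haloperidol blocking in B16F0-bearing C57BL/6J mice: 1 mg/kg haloperidol was given iv 5 min before the iv [¹²³I]benzamide (0.37-0.74 MBq). Groups of n = 5 were killed at 1 or 24 h. Tissues were weighed and γ-counted as in the biodistribution study and compared with untreated controls by one-way ANOVA, with p < 0.01 taken as significant.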

[25] = Biodistribution in eye of B16F0 tumor bearing C57BL/6J mouse at 0.37-0.74 MBq, iv after 24 hrs in presence of haloperidol; type: ADME, organism-based; method in brief: as §3
Liver [26] = experiment: Biodistribution in liver of B16F0 tumor bearing C57BL/6J mouse at 0.37-0.74 MBq, iv after 1 hr in presence of haloperidol; type: ADME, organism-based; method in brief: as §3
Liver [27] = experiment: Biodistribution in liver of B16F0 tumor bearing C57BL/6J mouse at 0.37-0.74 MBq, iv after 24 hrs in presence of haloperidol; type: ADME, organism-based; method in brief: as §3
Kidney [28] = experiment: Biodistribution in kidney of B16F0 tumor bearing C57BL/6J mouse at 0.37-0.74 MBq, iv after 1 hr in presence of haloperidol; type: ADME, organism-based; method in brief: as §3
Kidney [29] = experiment: Biodistribution in kidney of B16F0 tumor bearing C57BL/6J mouse at 0.37-0.74 MBq, iv after 24 hrs in presence of haloperidol; type: ADME, organism-based; method in brief: as §3
Lung [30] = experiment: Biodistribution in lung of B16F0 tumor bearing C57BL/6J mouse at 0.37-0.74 MBq, iv after 1 hr in presence of haloperidol; type: ADME, organism-based; method in brief: as §3
Lung [31] = experiment: Biodistribution in lung of B16F0 tumor bearing C57BL/6J mouse at 0.37-0.74 MBq, iv after 24 hrs in presence of haloperidol; type: ADME, organism-based; method in brief: as §3
Blood [32] = experiment: Biodistribution in blood of B16F0 tumor bearing C57BL/6J mouse at 0.37-0.74 MBq, iv after 1 hr in presence of haloperidol; type: ADME, organism-based
Blood [33] = experiment: Biodistribution in blood of B16F0 tumor bearing C57BL/6J mouse at 0.37-0.74 MBq, iv after 24 hrs in presence of haloperidol; type: ADME, organism-based
Brain [34] = experiment: Biodistribution in brain of B16F0 tumor bearing C57BL/6J mouse at 0.37-0.74 MBq, iv after 1 hr in presence of haloperidol; type: ADME, organism-based
Brain [35] = experiment: Biodistribution in brain of B16F0 tumor bearing C57BL/6J mouse at 0.37-0.74 MBq, iv after 24 hrs in presence of haloperidol; type: ADME, organism-based

Structure (SMILES): O=C(NC1CCN(CCF)CC1)c1ccc(I)cc1
- Drug uptake (Blood [1]): 0.04 % ID/g
- Drug uptake [2]: 10.9 % ID/g
- Drug uptake [3]: 12.5 % ID/g
- Drug uptake [4]: 5.5 % ID/g
- Drug uptake (Liver [5]): 19.2 % ID/g
- Drug uptake (Liver [6]): 3.8 % ID/g
- Drug uptake (Liver [7]): 0.29 % ID/g
- Drug uptake (Kidney [8]): 8.7 % ID/g
- Drug uptake (Kidney [9]): 3.4 % ID/g
- Drug uptake (Kidney [10]): 0.22 % ID/g
- Drug uptake (Lung [11]): 10.8 % ID/g
- Drug uptake (Lung [12]): 6.4 % ID/g
- Drug uptake (Lung [13]): 0.33 % ID/g
- Drug uptake (Heart [14]): 3 % ID/g
- Drug uptake (Heart [15]): 0.93 % ID/g
- Drug uptake (Heart [16]): 0.09 % ID/g
- Drug uptake (Brain [17]): 3.1 % ID/g
- Drug uptake (Brain [18]): 0.48 % ID/g
- Drug uptake (Brain [19]): 0.09 % ID/g
- Drug uptake (Blood [20]): 1 % ID/g
- Drug uptake (Blood [21]): 0.34 % ID/g
- Drug uptake [22]: 10.5 % ID/g
- Drug uptake [23]: 3.3 % ID/g
- Drug uptake [24]: 34.8 % ID/g
- Drug uptake [25]: 24.6 % ID/g
- Drug uptake (Liver [26]): 10.1 % ID/g
- Drug uptake (Liver [27]): 0.12 % ID/g
- Drug uptake (Kidney [28]): 7.3 % ID/g
- Drug uptake (Kidney [29]): 0.1 % ID/g
- Drug uptake (Lung [30]): 9.7 % ID/g
- Drug uptake (Lung [31]): 0.14 % ID/g
- Drug uptake (Blood [32]): 1.46 % ID/g
- Drug uptake (Blood [33]): 0.03 % ID/g
- Drug uptake (Brain [34]): 1.61 % ID/g
- Drug uptake (Brain [35]): 0.06 % ID/g
